Data from ChEMBL document CHEMBL5385915 (J Med Chem, 2024).
Values after ≈ are worked out from the molar mass of the structure shown. Active and inactive are the calls of the source. The rule behind the calls is not given here.

Key:
[1] = tested on: Mycolicibacterium smegmatis; assay: Antimycobacterial activity against Mycobacterium smegmatis MC(2)155 assessed as reduction in microbial growth incubated for 24 hrs by resazurin dye based assay; type: functional
[2] = Lipophilicity, log P of the compound; type: physicochemical; settings: octanol/water
[3] = tested on: Mycolicibacterium smegmatis; assay: Inhibition of cell wall biosynthesis in Mycobacterium smegmatis assessed as reduction in trehalose dimycolate accumulation at 0.5 to 5 times MIC incubated for 6 hrs in presence of [14C]acetate by alpha-napthol staining based TLC analysis; type: functional, organism-based
[4] = tested on: Mycobacterium tuberculosis; assay: Bactericidal activity against Mycobacterium tuberculosis H37Rv assessed as reduction in viable count at 96 uM incubated for 10 days by CV-AM staining based flow cytometry analysis; type: functional; settings: time 10 day
Summary of the method: (§1)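 H37Rv from time-kill wells (3–96 μM, 0.1% DMSO vehicle) at each time point, stained in quadruplicate 1 h, 37 °C, dark with 20 μM CV-AM and/or 20 μM Sytox Green; fixed 4% formaldehyde 1 h; flow cytometry (405/488 nm lasers); singlets gated by FSC area/height, quadrant gates P1–P4.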

[5] = tested on: Mycobacterium tuberculosis; assay: Bactericidal activity against Mycobacterium tuberculosis H37Rv assessed as reduction in viable count at 48 uM incubated for 6 days by sytox green staining based flow cytometry analysis; type: functional; settings: time 6 day; summary of the method: as §1
[6] = tested on: Mycolicibacterium smegmatis; assay: Inhibition of macromolecule biosynthesis in Mycobacterium smegmatis assessed as reduction in incorporation of [3H]-leucine in protein at 0.75 times MIC incubated for 36 hrs; type: functional, organism-based
[7] = tested on: Mycobacterium tuberculosis; assay: Bactericidal activity against Mycobacterium tuberculosis H37Rv assessed as reduction in bacterial count at […] uM incubated for 14 days by time kill assay; type: functional; settings: time 14 day
Summary of the method: (§2)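 Time-kill: 2-fold dilutions 96–3 μM in CMM MOD2, 0.1% DMSO vehicle; start 1×10^6 CFU/mL, 37 °C, 200 rpm; sampled days 0, 2, 6, 10, 14; 10-fold dilutions spotted in triplicate on 7H10, counted after 3 weeks; three biological repeats; factorial ANOVA with Tukey post hoc.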

[8] = tested on: Corynebacterium glutamicum; assay: Inhibition of mycolic acid biosynthesis in Corynebacterium glutamicum pks13 at 0.5 to 5 times MIC incubated for 6 hrs by TLC based autoradiography analysis; type: functional, organism-based
[9] = tested on: Mycobacterium tuberculosis; assay: Bactericidal activity against Mycobacterium tuberculosis H37Rv assessed as reduction in viable count at 96 uM incubated for 14 days by CV-AM staining based flow cytometry analysis; type: functional; settings: time 14 day; summary of the method: as §1
[10] = tested on: Mycobacterium tuberculosis; assay: Bactericidal activity against Mycobacterium tuberculosis H37Rv assessed as reduction in viable count at 96 uM incubated for 6 days by CV-AM staining based flow cytometry analysis; type: functional; settings: time 6 day; summary of the method: as §1
[11] = Metabolic stability in mouse hepatocyte assessed as intrinsic clearance measured upto 60 mins […] by LC-MS/MS analysis; type: ADME, cell-based; settings: hepatocytes, 1 h
Summary of the method: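 Mouse hepatocytes at 0.5 × 10^6 cells/mL incubated with 1 μM compound at 37 °C, sampled at 0, 10, 20, 30, 45 and 60 min. Disappearance with and without hepatocytes measured by LC-MS/MS; output is mean CLint and t1/2. Duplicate per compound, with up to three species-specific controls.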

[12] = tested on: Mycolicibacterium smegmatis; assay: Inhibition of macromolecule biosynthesis in Mycobacterium smegmatis assessed as reduction in incorporation of [3H]-diaminopimelic acid in peptidoglycan at 1 times MIC incubated for 6 hrs; type: functional, organism-based
[13] = tested on: Mycobacterium tuberculosis; assay: Bactericidal activity against Mycobacterium tuberculosis H37Rv assessed as reduction in bacterial count at […] uM incubated for 6 days by time kill assay; type: functional; settings: time 6 day; summary of the method: as §2
[14] = tested on: Corynebacterium glutamicum; assay: Inhibition of mycolic acid biosynthesis in Corynebacterium glutamicum at 0.5 to 5 times MIC incubated for 6 hrs by TLC based autoradiography analysis; type: functional, organism-based
[15] = tested on: Mycolicibacterium smegmatis; assay: Inhibition of cell wall biosynthesis in Mycobacterium smegmatis assessed as reduction in trehalose monomycolate accumulation at 0.5 to 5 times MIC incubated for 6 hrs in presence of [14C]acetate by MPA staining based TLC analysis; type: functional, organism-based
[16] = tested on: Mycobacterium tuberculosis; assay: Bactericidal activity against Mycobacterium tuberculosis H37Rv incubated for 6 to 10 days by time kill assay; type: functional, organism-based; settings: dose <= 96.0 µM, time 6-10 day; summary of the method: as §2
[17] = tested on: Mycolicibacterium smegmatis; assay: Inhibition of macromolecule biosynthesis in Mycobacterium smegmatis assessed as reduction in incorporation of [3H]-uridine in RNA at 0.75 times MIC incubated for 36 hrs; type: functional, organism-based
[18] = tested on: Mycolicibacterium smegmatis; assay: Inhibition of mycolic acid biosynthesis in Mycobacterium smegmatis at 5 times MIC incubated for 12 hrs in presence of [14C]acetate by TLC based autoradiography analysis; type: functional, organism-based
[19] = tested on: Mycobacterium tuberculosis; assay: Bactericidal activity against Mycobacterium tuberculosis H37Rv assessed as reduction in viable count at 48 uM incubated for 14 days by sytox green staining based flow cytometry analysis; type: functional; settings: time 14 day; summary of the method: as §1
[20] = tested on: Corynebacterium glutamicum; assay: Inhibition of mycolic acid biosynthesis in Corynebacterium glutamicum harboring MmpL3 at 0.5 to 5 times MIC incubated for 6 hrs by TLC based autoradiography analysis; type: functional, organism-based
[21] = tested on: Mycobacterium tuberculosis; assay: Bactericidal activity against Mycobacterium tuberculosis H37Rv assessed as reduction in viable count at 96 uM incubated for 14 days by sytox green staining based flow cytometry analysis; type: functional, organism-based; settings: time 14.0 day; summary of the method: as §1
[22] = tested on: Mycolicibacterium smegmatis; assay: Inhibition of macromolecule biosynthesis in Mycobacterium smegmatis assessed as reduction in incorporation of [3H]-thymidine in DNA at 0.75 times MIC incubated for 36 hrs; type: functional, organism-based
[23] = tested on: Mycobacterium tuberculosis; assay: Antitubercular activity against Mycobacterium tuberculosis 1192/015 assessed as inhibition of bacterial growth measured for 7 days by REMA analysis; type: functional; settings: 1192/015, 168 h, time 7 day
Summary of the method: (§3)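 REMA: 2-fold dilutions in CMM MOD2 medium, wells inoculated at 1×10^6 CFU/mL, 7 days at 37 °C with 200 rpm agitation; resazurin (0.02% w/v in PBS pH 7.4, 5% Tween 80) then 6 h at room temperature; OD570 vs vehicle; MIC99 by modified Gompertz function; three biological replicates.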

[24] = Metabolic stability in mouse liver microsome assessed as intrinsic clearance measured upto 30 mins in presence of NADPH by LC-MS/MS analysis; type: ADME; settings: liver microsomes, read-out: CLH
Summary of the method: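 1 μM compound with 0.5 mg/mL mouse liver microsomes, with or without NADPH (1 mM), 37 °C, sampled at 0, 5, 10, 15 and 30 min. Parent loss followed by LC-MS/MS, giving mean CLint and t1/2. Two replicates per compound; up to three species-specific control compounds included.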

[25] = tested on: Mycobacterium tuberculosis; assay: Antitubercular activity against drug-sensitive Mycobacterium tuberculosis H37Rv pTYOK assessed as inhibition of bacterial growth measured upto 3 days by luminometer based analysis; type: functional; settings: 72 h, time <= 3 day
[26] = Efflux ratio of permeability across basolateral to apical side over apical to basolateral side in human Caco-2 cells incubated for 2 hrs by LC-MS/MS analysis; type: ADME, cell-based
[27] = tested on: Mycobacterium tuberculosis; assay: Antitubercular activity against drug-sensitive Mycobacterium tuberculosis H37Rv assessed as inhibition of bacterial growth measured for 7 days by REMA analysis; type: functional; settings: 168 h, time 7 day; summary of the method: as §3
HepG2 [28] = assay: Cytotoxicity against human HepG2 cells assessed as reduction in cell viability incubated for 24 hrs in presence of glucose by MTT assay; type: functional, cell-based; settings: HepG2, 24 h
[29] = tested on: Mycobacterium tuberculosis; assay: Bactericidal activity against Mycobacterium tuberculosis H37Rv assessed as reduction in viable count at 48 uM incubated for 14 days by CV-AM staining based flow cytometry analysis; type: functional; settings: time 14 day; summary of the method: as §1
[30] = tested on: Mycobacterium tuberculosis; assay: Bactericidal activity against Mycobacterium tuberculosis H37Rv assessed as reduction in viable count at 48 uM incubated for 10 days by CV-AM staining based flow cytometry analysis; type: functional; settings: time 10 day; summary of the method: as §1
[31] = tested on: Mycobacterium tuberculosis; assay: Bactericidal activity against Mycobacterium tuberculosis H37Rv assessed as reduction in viable count at 48 uM incubated for 6 days by CV-AM staining based flow cytometry analysis; type: functional; settings: time 6 day; summary of the method: as §1
[32] = tested on: Mycolicibacterium smegmatis; assay: Inhibition of cell wall biosynthesis in Mycobacterium smegmatis assessed as formation of cytoplasmic membrane phospholipids at 0.5 to 5 times MIC incubated for 6 hrs in presence of [14C]acetate by TLC based autoradiography analysis; type: functional, organism-based
HepG2 [33] = assay: Cytotoxicity against human HepG2 cells assessed as reduction in cell viability incubated for 24 hrs in presence of galactose by MTT assay; type: functional, cell-based; settings: HepG2, 24 h
[34] = Kinetic solubility in pH 7.4 PBS incubated for 5 mins by UV-spectrophotometry analysis; type: physicochemical; settings: read-out: Kinetic_solubility
Summary of the method: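 Compounds from 10 mM DMSO stock diluted in PBS pH 7.4 to a seven-point series (0.2–100 μM), final DMSO 1%, shaken 5 min at 25 °C. Turbidity read by UV at 620 nm; Log_S converted to solubility as S = 10^LogS. Nicardipine control; triplicate.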

COCCNC[C@@H]1C[C@H](c2ccc(OC(F)(F)F)cc2)N1Cc1ccccc1OC(F)(F)F (racemic)
MIC99 [1]: 29 µM | logP [2]: 6.1

CNC[C@@H]1C[C@H](c2ccc(OC(F)(F)F)cc2)N1Cc1ccccc1OC(F)(F)F (racemic)
inhibition [3]: Active | Activity [4]: 0.08% | Activity [5]: 0.027% | inhibition [6]: inactive | Activity [7]: 3.99 log10CFU/ml | inhibition [8]: Active | Activity [9]: 0.011% | Activity [10]: 0.043% | intrinsic clearance (CLint) [11]: < 60 µL/min/mg | inhibition [12]: Active | Activity [13]: 3.28 log10CFU/ml | inhibition [14]: Active | inhibition [15]: Active | Activity [16]: Dose-Dependent Effect | inhibition [17]: inactive | inhibition [18]: Active | Activity [19]: 0.068% | inhibition [20]: Active | logP [2]: 6.14 | Activity [21]: Active | inhibition [22]: inactive

FC(F)(F)c1cc([C@H]2C[C@@H](CN3CCCC3)N2Cc2ccccc2Br)cc(C(F)(F)F)c1 (racemic)
MIC99 [23]: 19.1 µM (≈ 9.96 µg/mL) | inhibition [8]: Active | intrinsic clearance (CLint) [11]: < 60 µL/min/mg | microsomal CLint [24]: > 150 µL/min/mg | MIC50 [25]: 6.9 µM (≈ 3.6 µg/mL) | MIC99 [1]: 26 µM | inhibition [20]: Active | logP [2]: 6.6 | efflux ratio at 2 h [26]: < 1 | MIC99 [27]: 3.3 µM (≈ 1.72 µg/mL)

C#CCNC[C@@H]1C[C@H](c2cc(Br)cc(Br)c2)N1Cc1ccccc1Br (racemic)
MIC99 [1]: 100 µM | logP [2]: 5.82

Brc1cc(Br)cc([C@H]2C[C@@H](CN3CCCC3)N2Cc2ccccc2Br)c1 (racemic)
IC50 (HepG2 [28]): > 100 µM | Activity [29]: 0.066% | Activity [7]: 1.9 log10CFU/ml | inhibition [8]: Active | intrinsic clearance (CLint) [11]: < 60 µL/min/mg | microsomal CLint [24]: > 150 µL/min/mg | Activity [13]: 0.79 log10CFU/ml | Activity [30]: 0.065% | Activity [31]: 0.067% | inhibition [32]: Active | Activity [16]: Dose-Dependent Effect | IC50 (HepG2 [33]): > 100 µM | inhibition [20]: Active | Activity [21]: Active

CC(C)NC[C@@H]1C[C@H](c2ccc(OC(F)(F)F)cc2)N1Cc1ccccc1OC(F)(F)F (racemic)
MIC99 [1]: 23 µM | logP [2]: 6.92

CC(C)NC[C@@H]1C[C@H](c2ccccc2)N1Cc1ccccc1Br (racemic)
MIC99 [1]: 94 µM | logP [2]: 4.82

FC(F)(F)Oc1ccc([C@H]2C[C@@H](CN3CCCC3)N2Cc2ccccc2OC(F)(F)F)cc1 (racemic)
inhibition [8]: Active | solubility kinetic at 5 min [34]: 7 µM (≈ 3.32 µg/mL) | intrinsic clearance (CLint) [11]: < 60 µL/min/mg | microsomal CLint [24]: > 150 µL/min/mg | inhibition [20]: Active | logP [2]: 6.93 | efflux ratio at 2 h [26]: < 1

CC(C)NC[C@@H]1C[C@H](c2ccccc2)N1Cc1ccccc1OC(F)(F)F (racemic)
MIC99 [1]: 87 µM | logP [2]: 5.49

CC(C)NC[C@@H]1C[C@H](c2ccc(OC(F)(F)F)cc2)N1Cc1ccccc1Br (racemic)
MIC99 [1]: 23 µM | logP [2]: 6.26

FC(F)(F)Oc1ccc(C2CCN(C[C@@H]3C[C@H](c4ccccc4)N3Cc3ccccc3Br)CC2)cc1 (racemic)
MIC99 [1]: 100 µM | logP [2]: 8.14

CN(C)C[C@@H]1C[C@H](c2cc(Br)cc(Br)c2)N1Cc1ccccc1Br (racemic)
MIC99 [1]: 80 µM | logP [2]: 5.97

Brc1ccccc1CN1[C@H](CN2CCCC2)C[C@@H]1c1ccccc1 (racemic)
MIC99 [1]: 30.5 µM | logP [2]: 4.84

COc1ccc([C@H]2C[C@@H](CN3CCCC3)N2Cc2ccccc2Br)cc1 (racemic)
logP [2]: 4.68

Clc1cc(Cl)cc([C@H]2C[C@@H](CN3CCCC3)N2Cc2ccccc2Br)c1 (racemic)
MIC99 [1]: 14 µM | logP [2]: 6.05

FC(F)(F)c1ccc(C2CCN(C[C@@H]3C[C@H](c4ccccc4)N3Cc3ccccc3Br)CC2)cc1 (racemic)
MIC99 [1]: 100 µM | logP [2]: 7.58
